Measurements taken from ChEMBL document CHEMBL3244330, “Structure--activity relationships of n-substituted dopamine and 2-amino-6,7-dihydroxy-1,2,3,4-tetrahydronaphthalene analogues: behavioral effects in lesioned and reserpinized mice” (J Med Chem, 1979).
Activity calls are given as the source filed them. No cut-off for these calls is given here.

Assays:
[1] = system: Mus musculus; assay: Postural effect on caudectomized Swiss albino mouse assessed as latency to onset time of asymmetric postural effect at 100.5 mg/kg, ip; assay type: functional, organism-based; parameters: dose 100.5 mg/kg
Procedure, shortened: (§1)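 Male Swiss albino Hale-Stoner mice with a right caudectomy made by suction. A lesion was accepted if the mouse responded to apomorphine 4 weeks after surgery. Compounds were dissolved in 0.9% saline and injected ip at random into groups of six, with a maximum dose of 0.348 mmol/kg. 18 mice were used per compound, and mice were retested after 5–6 day intervals. Onset and duration of the asymmetric posture are reported as mean ± SE from six animals.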

[2] = system: Mus musculus; assay: Postural effect on caudectomized Swiss albino mouse assessed as latency to onset time of asymmetric postural effect at 90.8 mg/kg, ip; assay type: functional, organism-based; parameters: dose 90.8 mg/kg; procedure, shortened: as §1
[3] = system: Mus musculus; assay: Postural effect on caudectomized Swiss albino mouse assessed as latency to onset time of asymmetric postural effect at 26.3 mg/kg, ip; assay type: functional, organism-based; parameters: dose 26.3 mg/kg; procedure, shortened: as §1
[4] = system: Mus musculus; assay: Postural effect on caudectomized Swiss albino mouse assessed as latency to onset time of asymmetric postural effect at 52.6 mg/kg, ip; assay type: functional, organism-based; parameters: dose 52.6 mg/kg; procedure, shortened: as §1
[5] = system: Mus musculus; assay: Postural effect on caudectomized Swiss albino mouse assessed as latency to onset time of asymmetric postural effect at 78.9 mg/kg, ip; assay type: functional; details: route intraperitoneal; procedure, shortened: as §1
[6] = system: Mus musculus; assay: Postural effect on caudectomized Swiss albino mouse assessed as latency to onset time of asymmetric postural effect at 92 mg/kg, ip; assay type: functional; details: route intraperitoneal; procedure, shortened: as §1
[7] = system: Mus musculus; assay: Postural effect on caudectomized Swiss albino mouse assessed as latency to onset time of asymmetric postural effect at 105.1 mg/kg, ip; assay type: functional; details: route intraperitoneal; procedure, shortened: as §1
[8] = system: Mus musculus; assay: Postural effect on caudectomized Swiss albino mouse assessed as time duration of asymmetric posture at 78.9 mg/kg, ip; assay type: functional; details: route intraperitoneal
Procedure, shortened: (§2)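 Male Swiss albino Hale-Stoner mice given a right caudectomy by suction. The lesion counted as successful if the mice reacted to apomorphine 4 weeks later. Drug was given ip in 0.9% saline, up to 0.348 mmol/kg, to randomised groups of six, with 5-6 days before reuse. Onset and duration of asymmetric posture are reported as mean ± SE from six animals.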

[9] = system: Mus musculus; assay: Postural effect on caudectomized Swiss albino mouse assessed as time duration of asymmetric posture at 92 mg/kg, ip; assay type: functional; details: route intraperitoneal; procedure, shortened: as §2
[10] = system: Mus musculus; assay: Postural effect on caudectomized Swiss albino mouse assessed as time duration of asymmetric posture at 105.1 mg/kg, ip; assay type: functional; details: route intraperitoneal; procedure, shortened: as §1
[11] = system: Mus musculus; assay: Reversal of reserpine-induced catalepsy in Swiss albino (CD1) mouse at 0.348 mmol/kg, ip; assay type: functional, organism-based
[12] = system: Mus musculus; assay: Postural effect on caudectomized Swiss albino mouse assessed as latency to onset time of asymmetric postural effect at 34.2 mg/kg, ip; assay type: functional; details: route intraperitoneal; procedure, shortened: as §1
[13] = system: Mus musculus; assay: Postural effect on caudectomized Swiss albino mouse assessed as latency to onset time of asymmetric postural effect at 68.4 mg/kg, ip; assay type: functional; details: route intraperitoneal; procedure, shortened: as §1
[14] = system: Mus musculus; assay: Postural effect on caudectomized Swiss albino mouse assessed as time duration of asymmetric posture at 34.2 mg/kg, ip; assay type: functional; details: route intraperitoneal; procedure, shortened: as §1
[15] = system: Mus musculus; assay: Postural effect on caudectomized Swiss albino mouse assessed as time duration of asymmetric posture at 68.4 mg/kg, ip; assay type: functional; details: route intraperitoneal; procedure, shortened: as §2
[16] = system: Mus musculus; assay: Reversal of reserpine-induced catalepsy in ip dosed Swiss albino (CD1) mouse; assay type: functional
Procedure, shortened: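 Male Swiss albino CD1 mice, 5 weeks old, got reserpine 5 mg/kg ip, then α-MTM 250 mg/kg ip 17 h later, then the test drug ip 4 h after that. Catalepsy was scored by the rubber-stopper test (time to step off the stopper). At least four doses were used, with ≥8 mice per dose. ED50 was taken from a log-probit plot of percent responders against dose.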

[17] = system: Mus musculus; assay: Postural effect on caudectomized Swiss albino mouse assessed as time duration of asymmetric posture at 23.8 mg/kg, ip; assay type: functional; details: route intraperitoneal; procedure, shortened: as §1
[18] = system: Mus musculus; assay: Postural effect on caudectomized Swiss albino mouse assessed as time duration of asymmetric posture at 47.6 mg/kg, ip; assay type: functional; details: route intraperitoneal; procedure, shortened: as §1
[19] = system: Mus musculus; assay: Postural effect on caudectomized Swiss albino mouse assessed as time duration of asymmetric posture at 71.4 mg/kg, ip; assay type: functional; details: route intraperitoneal; procedure, shortened: as §2
[20] = system: Mus musculus; assay: Postural effect on caudectomized Swiss albino mouse assessed as latency to onset time of asymmetric postural effect at 23.8 mg/kg, ip; assay type: functional; details: route intraperitoneal; procedure, shortened: as §1
[21] = system: Mus musculus; assay: Postural effect on caudectomized Swiss albino mouse assessed as latency to onset time of asymmetric postural effect at 47.6 mg/kg, ip; assay type: functional; details: route intraperitoneal; procedure, shortened: as §1
[22] = system: Mus musculus; assay: Postural effect on caudectomized Swiss albino mouse assessed as latency to onset time of asymmetric postural effect at 71.4 mg/kg, ip; assay type: functional; details: route intraperitoneal; procedure, shortened: as §1
[23] = system: Mus musculus; assay: Postural effect on caudectomized Swiss albino mouse assessed as time duration of asymmetric posture at 858 mg/kg, ip; assay type: functional; details: route intraperitoneal
[24] = system: Mus musculus; assay: Postural effect on caudectomized Swiss albino mouse assessed as latency to onset time of asymmetric postural effect at 858 mg/kg, ip; assay type: functional; details: route intraperitoneal
[25] = system: Mus musculus; assay: Postural effect on caudectomized Swiss albino mouse assessed as time duration of asymmetric posture at 22.6 mg/kg, ip; assay type: functional; details: route intraperitoneal; procedure, shortened: as §1
[26] = system: Mus musculus; assay: Postural effect on caudectomized Swiss albino mouse assessed as time duration of asymmetric posture at 45.2 mg/kg, ip; assay type: functional; details: route intraperitoneal; procedure, shortened: as §1
[27] = system: Mus musculus; assay: Postural effect on caudectomized Swiss albino mouse assessed as time duration of asymmetric posture at 67.8 mg/kg, ip; assay type: functional; details: route intraperitoneal; procedure, shortened: as §2
[28] = system: Mus musculus; assay: Postural effect on caudectomized Swiss albino mouse assessed as latency to onset time of asymmetric postural effect at 22.6 mg/kg, ip; assay type: functional; details: route intraperitoneal; procedure, shortened: as §1
[29] = system: Mus musculus; assay: Postural effect on caudectomized Swiss albino mouse assessed as latency to onset time of asymmetric postural effect at 45.2 mg/kg, ip; assay type: functional; details: route intraperitoneal; procedure, shortened: as §1
[30] = system: Mus musculus; assay: Postural effect on caudectomized Swiss albino mouse assessed as latency to onset time of asymmetric postural effect at 67.8 mg/kg, ip; assay type: functional; details: route intraperitoneal; procedure, shortened: as §1
[31] = system: Mus musculus; assay: Postural effect on caudectomized Swiss albino mouse assessed as latency to onset time of asymmetric postural effect at 91.2 mg/kg, ip; assay type: functional, organism-based; parameters: dose 91.2 mg/kg
Procedure, shortened: (§3)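 Male Swiss albino Hale-Stoner mice with right caudectomy by suction, used if responsive to apomorphine 4 weeks post-lesion. Compound in 0.9% saline given ip, maximum 0.348 mmol/kg. 18 mice per compound in random groups of six, retested after 5–6 day intervals. Onset latency and duration of asymmetric posture recorded; mean ± SE from six animals.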

[32] = system: Mus musculus; assay: Postural effect on caudectomized Swiss albino mouse assessed as latency to onset time of asymmetric postural effect at 32.3 mg/kg, ip; assay type: functional; details: route intraperitoneal; procedure, shortened: as §1
[33] = system: Mus musculus; assay: Postural effect on caudectomized Swiss albino mouse assessed as latency to onset time of asymmetric postural effect at 64.6 mg/kg, ip; assay type: functional; details: route intraperitoneal; procedure, shortened: as §1
[34] = system: Mus musculus; assay: Postural effect on caudectomized Swiss albino mouse assessed as latency to onset time of asymmetric postural effect at 96.9 mg/kg, ip; assay type: functional; details: route intraperitoneal; procedure, shortened: as §1
[35] = system: Mus musculus; assay: Postural effect on caudectomized Swiss albino mouse assessed as time duration of asymmetric posture at 32.3 mg/kg, ip; assay type: functional; details: route intraperitoneal; procedure, shortened: as §1
[36] = system: Mus musculus; assay: Postural effect on caudectomized Swiss albino mouse assessed as time duration of asymmetric posture at 64.6 mg/kg, ip; assay type: functional; details: route intraperitoneal; procedure, shortened: as §2
[37] = system: Mus musculus; assay: Postural effect on caudectomized Swiss albino mouse assessed as time duration of asymmetric posture at 96.9 mg/kg, ip; assay type: functional; details: route intraperitoneal; procedure, shortened: as §2
[38] = system: Mus musculus; assay: Postural effect on caudectomized Swiss albino mouse assessed as latency to onset time of asymmetric postural effect at 28 mg/kg, ip; assay type: functional; details: route intraperitoneal; procedure, shortened: as §1
[39] = system: Mus musculus; assay: Postural effect on caudectomized Swiss albino mouse assessed as latency to onset time of asymmetric postural effect at 56 mg/kg, ip; assay type: functional; details: route intraperitoneal; procedure, shortened: as §1
[40] = system: Mus musculus; assay: Postural effect on caudectomized Swiss albino mouse assessed as time duration of asymmetric posture at 28 mg/kg, ip; assay type: functional; details: route intraperitoneal; procedure, shortened: as §1
[41] = system: Mus musculus; assay: Postural effect on caudectomized Swiss albino mouse assessed as time duration of asymmetric posture at 56 mg/kg, ip; assay type: functional; details: route intraperitoneal; procedure, shortened: as §2
[42] = system: Mus musculus; assay: Postural effect on caudectomized Swiss albino mouse assessed as latency to onset time of asymmetric postural effect at 51.9 mg/kg, ip; assay type: functional, organism-based; parameters: dose 51.9 mg/kg; procedure, shortened: as §3

CCCCCN(CCCC)CCc1ccc(O)c(O)c1
Activity [1]: inactive

CCCCNCCc1ccc(O)c(O)c1
Activity [2]: inactive

CCC(C)N(CCc1ccc(O)c(O)c1)C(C)CC.Cl (centres undefined)
Activity [3]: inactive | Activity [4]: inactive | Time [5]: 1.8 min | Time [6]: 5.2 min | Time [7]: 5 min | Time [8]: 7 min | Time [9]: 7 min | Time [10]: 10.8 min | Activity [11]: inactive

CCCCCN(CCC)CCc1ccc(O)c(O)c1.Cl
Time [12]: 3.7 min | Time [13]: 4.2 min | Time [14]: 17.4 min | Time [15]: 20.6 min | ED50 [16]: 8.7 mg/kg

CCCN(CCC)CCc1ccc(O)c(O)c1.Cl
Time [17]: 6.2 min | Time [18]: 13.9 min | Time [19]: 21.9 min | Time [20]: 1.8 min | Time [21]: 3.7 min | Time [22]: 3.1 min | ED50 [16]: 16 mg/kg

N[C@@H](Cc1ccc(O)c(O)c1)C(=O)O [LEVODOPA]
Time [23]: 24 min | Time [24]: 17.7 min | ED50 [16]: 248 mg/kg

CCCCN(C)CCc1ccc(O)c(O)c1.Cl
Time [25]: 3.7 min | Time [26]: 2.3 min | Time [27]: 2.2 min | Time [28]: 0.4 min | Time [29]: 1.3 min | Time [30]: 3.1 min | ED50 [16]: 61 mg/kg

CCCCN(CCc1ccccc1)CCc1ccc(O)c(O)c1
Activity [31]: inactive

Br.CCCCN(CCCC)C1CCc2cc(O)c(O)cc2C1 (centres undefined)
Time [32]: 1 min | Time [33]: 5.3 min | Time [34]: 4.1 min | Time [35]: 1.6 min | Time [36]: 8.8 min | Time [37]: 13.7 min | ED50 [16]: 44 mg/kg

CCCN(CCc1ccc(O)c(O)c1)Cc1ccccc1.Cl
Time [38]: 5.2 min | Time [39]: 5.7 min | Time [40]: 7.8 min | Time [41]: 26.6 min | ED50 [16]: 21 mg/kg

CCCN(CC)CCc1ccc(O)c(O)c1.Cl
Time [25]: 2.3 min | Time [26]: 6.3 min | Time [27]: 11.2 min | Time [28]: 3.2 min | Time [29]: 3.2 min | Time [30]: 3.6 min | ED50 [16]: 33 mg/kg

Oc1ccc(CCN(CCc2ccccc2)CCc2ccccc2)cc1O
Activity [42]: inactive
